Many of the other results were omitted from the sample, so hits are more common in it than they were.
ALR H2O2 inh: inhibitors of human ALR sulfhydryl oxidase, primary screen, biochemical, H2O2 detection, HRP-luminol luminescence, single point. purified ALR, DTT oxidation. inhibition, % (concentration not given with the values). 290,000 tested, 3.8% active. AID 485317, 2010;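 active means mean replicate inhibition above about 79%, with every replicate also reaching it, limit read from the data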
Target sequence (P55789 whole entry, looked up): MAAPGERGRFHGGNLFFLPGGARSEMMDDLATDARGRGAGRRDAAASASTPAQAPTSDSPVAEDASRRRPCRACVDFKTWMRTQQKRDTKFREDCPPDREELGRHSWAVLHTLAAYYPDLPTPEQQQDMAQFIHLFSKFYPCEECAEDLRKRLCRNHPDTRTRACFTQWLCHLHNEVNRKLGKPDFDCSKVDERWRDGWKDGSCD
T cell HTS: modulators of CD8 T cell-vesicle binding, primary screen, mouse 2C CD8+ T cells, flow cytometry | 2C CD8+ T cell-vesicle binding; active compounds read low | 330,000 tested, 0.068% active | response (vesicle binding), % at 7 µM;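 active means response, share of CD8 T cells binding vesicles, and their 90th percentile fluorescence all below set limits, cut at about 80% in these data, passing the limit was not always enough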;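 further: values below 100% mean blocked vesicle binding to the CD8+ T cells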
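Material: 2C TCR transgenic mouse naive CD8+ T cells, MACS-purified. Also added: QL9-charged Drosophila Ld/ICAM-1/B7-1 vesicles. Timing: binding 1.5 h at 37 °C. Measured by: high-throughput flow cytometry with anti-B7-1 and anti-CD8 staining. Read-out: percent CD8+ FL2 mean versus row control. Controls: Unloaded micro-vesicles (low), QL9 vesicles with 0.7% DMSO (high).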
Glyco luc inh: increase of ERlucT glycosylation luciferase signal, primary screen, N-linked glycosylation inhibitor project, D54 ERlucT cells, luminescence, set 2; D54 ERlucT glycosylation luciferase reporter, 24 h; percent of 100 nM tunicamycin response; reporter increase, % at 12.5 µM; 360,000 tested, 0.23% active; AID 588692, 2011;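 active means mean luciferase reporter signal, scaled so untreated is 0 and the glycosylation-blocking control 100, at or above a set limit in every replicate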;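 further: luciferase carries N-glycosylation sites so blocking glycosylation raises the light; 0% = median of neutral control wells and 100% = median of 100 nM tunicamycin wells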
The depositor's hits bear a star.

For O=C(CCc1ccc(O)cc1)c1c(O)cc(O)cc1O[C@@H]1O[C@H](CO)[C@@H](O)[C@H](O)[C@H]1O the results were ALR H2O2 inh 81*, T cell HTS 0 and Glyco luc inh 3.
CC(C)C1C(C#N)=C(N)Oc2n[nH]c(-c3ccccc3)c21 (stereo not given) was read as ALR H2O2 inh -3, T cell HTS 163 and Glyco luc inh 1.
For CC1CCCC(C)N1/N=C/c1ccc(O)cc1 (stereo not given) the results were ALR H2O2 inh 94*, T cell HTS 195 and Glyco luc inh 1.
Screening N#Cc1ccc(S(=O)(=O)N2CCC(C(=O)N3CCN(Cc4ccc5c(c4)OCO5)CC3)CC2)cc1 returned ALR H2O2 inh -4, T cell HTS 249 and Glyco luc inh -2.
`CSCCC(NC(=O)c1ccc(Cl)c([N+](=O)[O-])c1)C(=O)N1CCN(C/C=C/c2ccccc2)CC1` (stereo not given) gave ALR H2O2 inh 2, T cell HTS 354 and Glyco luc inh 1.
c1ccc(-c2cc(-c3nnc4n3N=C(c3ccc5ccccc5c3)CS4)[nH]n2)cc1 was read as ALR H2O2 inh -6, T cell HTS 237 and Glyco luc inh 46*.
CC(=O)Nc1ccc(NC(=O)CSc2nc(N)c(NC(=O)c3ccco3)c(=O)[nH]2)cc1 was read as ALR H2O2 inh 99* and T cell HTS 166.
Screening CN(CC(=O)NCCc1ccccc1)Cc1ccco1 returned ALR H2O2 inh -1, T cell HTS 538 and Glyco luc inh -2.
Screening Cc1ccccc1-c1nc(CS(=O)(=O)CC(=O)NCCCN2CCCC2)c(C)o1 returned ALR H2O2 inh -22, T cell HTS 442 and Glyco luc inh 0.
`CCOC(=O)Cn1cnc2c(nnn2-c2ccc(F)cc2)c1=O` gave ALR H2O2 inh -24, T cell HTS 678 and Glyco luc inh 2.
COc1cccc(NC(=O)COc2ccc(C(=O)N3CCN(C)CC3)cc2)c1 was read as ALR H2O2 inh -5, T cell HTS 155 and Glyco luc inh 0.
`O=C(c1ccccc1-c1ccccc1)N1CCN(c2ccccn2)CC1` gave ALR H2O2 inh -4 and Glyco luc inh 50*.
`Cc1cc(C)c(C(=O)NNC(=O)c2cccnc2)c(C)c1` gave ALR H2O2 inh -3, T cell HTS 276 and Glyco luc inh 3.
Screening CC(O)c1ccc(Oc2cnccn2)cc1 (stereo not given) returned ALR H2O2 inh 1, T cell HTS 268 and Glyco luc inh 0.
Screening COc1ccc(C2=NN(C(=O)c3ccco3)C(c3ccco3)C2)cc1OC (stereo not given) returned T cell HTS 466 and Glyco luc inh 3.
For COc1ccc(CN(C)c2ncnc3sccc23)c(OC)c1OC the results were ALR H2O2 inh -1, T cell HTS 259 and Glyco luc inh 30*.
Cc1cc(-c2n[nH]c(=S)n2-c2ccccc2)nn1C was read as ALR H2O2 inh 42, T cell HTS 186 and Glyco luc inh 1.
Screening O=C(/C=C/c1ccc(F)cc1)N1CCc2ccccc2C1 returned T cell HTS 374 and Glyco luc inh 0.
Screening CCc1ccc(OCC(=O)Nc2ccc(S(=O)(=O)Nc3ccccn3)cc2)cc1 returned ALR H2O2 inh -11, T cell HTS 239 and Glyco luc inh 3.
CCC(=O)Nc1ccc(SC#N)cc1C was read as ALR H2O2 inh 98*, T cell HTS 200 and Glyco luc inh 2.
Screening O=C(NCCCCNC(=O)c1ccc(Br)cc1)c1ccc(Br)cc1 returned ALR H2O2 inh 0, T cell HTS 499 and Glyco luc inh -1.
`O=C(NN(C(=O)c1ccccc1)c1ccccc1)c1ccccc1` gave ALR H2O2 inh 3, T cell HTS 372 and Glyco luc inh -3.
Screening CCc1ccc(NC(=O)CSc2nc(N)c(NC(=O)c3ccc(F)c(F)c3)c(=O)[nH]2)cc1 returned ALR H2O2 inh 3, T cell HTS 409 and Glyco luc inh 2.
O=C(Nc1nc2ccc(S(=O)(=O)N3CCCC3)cc2s1)c1cccs1 was read as T cell HTS 244 and Glyco luc inh 2.
`C=CCc1cccc2cc(C(=O)NNC(=O)c3ccncc3)c(=O)oc12` gave ALR H2O2 inh -8, T cell HTS 225 and Glyco luc inh 3.
`COc1ccc(N2CCN(C(c3ccc4ncccc4c3)c3nnnn3C(C)C)CC2)cc1` (stereo not given) gave ALR H2O2 inh 76*, T cell HTS 165 and Glyco luc inh -3.
Screening CCc1cccc(OCCOC(=O)CNS(=O)(=O)c2ccc(NC(C)=O)cc2)c1 returned Glyco luc inh 0.
Screening O=C(NN=C1CCCC1)c1cc(-c2ccccc2)n[nH]1 returned ALR H2O2 inh 97*, T cell HTS 420 and Glyco luc inh 0.
`CC[C@H](C)C(=O)O[C@H]1CCC=C2C=C[C@H](C)[C@H](CC[C@@H]3C[C@@H](O)CC(=O)O3)[C@H]21` gave ALR H2O2 inh -6, T cell HTS 463 and Glyco luc inh 54*.
For Cc1ccc(S(=O)(=O)NCCCNS(=O)(=O)c2ccccc2[N+](=O)[O-])cc1 the results were ALR H2O2 inh -9, T cell HTS 670 and Glyco luc inh 0.
Screening Nc1ccc(-c2nc3ccc(N)cc3o2)cc1 returned ALR H2O2 inh 100*, T cell HTS 320 and Glyco luc inh 0.
Screening Cn1c(=O)[nH]c(=O)c2c1nc(Br)n2CC(O)COCc1ccccc1 (stereo not given) returned ALR H2O2 inh 91*, T cell HTS 225 and Glyco luc inh 2.
For CCOC(=O)C1(C)CCCN1C(=O)c1ccc2ccccc2c1 (stereo not given) the results were Glyco luc inh 0.
For Nc1n[nH]c(N)c1N=Nc1ccccc1F the results were ALR H2O2 inh 18, T cell HTS 12 and Glyco luc inh -3.
O=C(Nc1nc2ccc(S(=O)(=O)N3CCCCC3)cc2s1)c1ccncc1 was read as ALR H2O2 inh 98*, T cell HTS 285 and Glyco luc inh 2.
`Cc1ccc(C)c(NC(=O)C2=CCN(S(=O)(=O)c3ccc(F)cc3)CC2)c1` gave ALR H2O2 inh -67, T cell HTS 396 and Glyco luc inh 0.
Cc1ccc(C(=O)N2CCN(c3ncccn3)CC2)o1 was read as ALR H2O2 inh -1, T cell HTS 307 and Glyco luc inh 0.
Screening CCOC(=O)c1cccc(NC(=O)CS(=O)(=O)Cc2nc(-c3cccc(OC)c3)oc2C)c1 returned ALR H2O2 inh -6, T cell HTS 129 and Glyco luc inh 0.
`CN(C(=O)c1cccc(C#CC(C)(C)O)c1)C1CCCN(Cc2ccccc2F)C1` (stereo not given) gave T cell HTS 184 and Glyco luc inh 0.
CC(C)(C)c1cc(NS(=O)(=O)c2ccc(Br)s2)no1 was read as ALR H2O2 inh 4, T cell HTS 144 and Glyco luc inh 1.
For O=C(CSc1ccccc1)NCc1ccco1 the results were ALR H2O2 inh 49, T cell HTS 441 and Glyco luc inh 1.
`CCn1c2ccccc2n2c(=O)c(=O)n(CC(=O)N3CCN(c4ccccc4OC)CC3)nc12` gave ALR H2O2 inh -1 and T cell HTS 353.
For CCn1c(CNC(C)=O)nnc1SCC(=O)c1ccc(Br)cc1 the results were ALR H2O2 inh 96*, T cell HTS 517 and Glyco luc inh 4.
`Cn1c(=O)c2[nH]c(Cc3cccc4ccccc34)nc2n(C)c1=O` gave Glyco luc inh 0.
`C#CC1(NC(=O)NCCCC)CCCCC1` gave ALR H2O2 inh -4, T cell HTS 227 and Glyco luc inh 0.

Source: PubChem (several laboratories)
